# Assay results reported in ChEMBL document CHEMBL4706495, “A novel class of small molecule inhibitors with radioprotective properties” (Eur J Med Chem, 2020).
# Calls of active or inactive are those of the source. The rule behind the calls is not given here.
# Tests used:
# SAOS-2 [1] = assay: Cytotoxicity against human SAOS-2 cells assessed as cell viability at 1 uM measured after 48 hrs by WST-1 assay relative to control; format: functional; conditions: read-out: Activity
# MOLT-4 [2] = assay: Cytotoxicity against human MOLT-4 cells assessed as cell viability at 1 uM measured after 48 hrs by WST-1 assay relative to control; format: functional; conditions: read-out: Activity
# A549 [3] = assay: Cytotoxicity against human A549 cells assessed as cell viability at 1 uM measured after 48 hrs by WST-1 assay relative to control; format: functional; conditions: read-out: Activity
# HeLa [4] = assay: Cytotoxicity against human HeLa cells assessed as cell viability at 1 uM measured after 48 hrs by WST-1 assay relative to control; format: functional; conditions: read-out: Activity
# [5] = Cytotoxicity against human MRC5 cells assessed as cell viability at 1 uM measured after 48 hrs by WST-1 assay relative to control; format: cell-based; conditions: read-out: Activity
# Jurkat [6] = assay: Cytotoxicity against human Jurkat cells assessed as cell viability at 1 uM measured after 48 hrs by WST-1 assay relative to control; format: functional; conditions: read-out: Activity
# MCF7 [7] = assay: Cytotoxicity against human MCF7 cells assessed as cell viability at 1 uM measured after 48 hrs by WST-1 assay relative to control; format: functional; conditions: read-out: Activity
# HT-29 [8] = assay: Cytotoxicity against human HT-29 cells assessed as cell viability at 1 uM measured after 48 hrs by WST-1 assay relative to control; format: functional; conditions: read-out: Activity
# A2780 [9] = assay: Cytotoxicity against human A2780 cells assessed as cell viability at 1 uM measured after 48 hrs by WST-1 assay relative to control; format: functional; conditions: read-out: Activity
# PANC-1 [10] = assay: Cytotoxicity against human PANC-1 cells assessed as cell viability at 1 uM measured after 48 hrs by WST-1 assay relative to control; format: functional; conditions: read-out: Activity
# A549 [11] = assay: Cytotoxicity against human A549 cells assessed as maximum tolerated concentration incubated for 24 hrs by MTT assay; format: functional
# Outline: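 A-549 cells in DMEM with 10% FBS and 1% penicillin-streptomycin, left to attach overnight. Compounds made up in PBS, serially diluted in DMEM, incubated 24 h, then viability read by MTT reduction against untreated controls on each plate. MTC taken as the highest concentration showing no significant difference from non-treated control (t-test).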
# HeLa [12] = assay: Cytotoxicity against human HeLa cells assessed as cell viability at 100 uM measured after 48 hrs by WST-1 assay relative to control; format: functional; conditions: read-out: Activity
# Outline: (§1)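 Ten-line human panel (9 cancer, 1 non-cancerous). Cells were seeded at a pre-established optimal density (500–30 × 10³ per well) and settled overnight. Compounds came from 10 mM DMSO stocks and were tested at two concentrations. WST-1 readout followed the manufacturer's protocol at the end of cultivation. Viability is expressed as % of untreated control cells, mean of three independent experiments.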
# MCF7 [13] = assay: Cytotoxicity against human MCF7 cells assessed as cell viability at 10 uM measured after 48 hrs by WST-1 assay relative to control; format: functional; conditions: read-out: Activity; outline: as §1
# Jurkat [14] = assay: Cytotoxicity against human Jurkat cells assessed as cell viability at 10 uM measured after 48 hrs by WST-1 assay relative to control; format: functional; conditions: read-out: Activity; outline: as §1
# [15] = Toxicity in C57Bl/6 mouse assessed as mouth death at 100 mg/kg, ip measured after 30 days; format: organism-based; conditions: in vivo, 720 h, time 30 day
# Outline: (§2)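 Safety in C57Bl/6 mice (27 ± 3 g) given a single 100 mg/kg i.p. injection without irradiation. Deaths, adverse effects and body weight followed over 30 days against an untreated control group. Weight reported as change from day 0.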
# A549 [16] = assay: Cytotoxicity against human A549 cells assessed as cell viability at 100 uM measured after 48 hrs by WST-1 assay relative to control; format: functional; conditions: read-out: Activity; outline: as §1
# [17] = Toxicity in C57Bl/6 mouse assessed as adverse effects at 100 mg/kg, ip measured after 30 days; format: organism-based; conditions: in vivo, 720 h, time 30 day; outline: as §2
# [18] = Cytotoxicity against human MRC5 cells assessed as cell viability at 100 uM measured after 48 hrs by WST-1 assay relative to control; format: cell-based; conditions: read-out: Activity; outline: as §1
# SAOS-2 [19] = assay: Cytotoxicity against human SAOS-2 cells assessed as cell viability at 100 uM measured after 48 hrs by WST-1 assay relative to control; format: functional; conditions: read-out: Activity; outline: as §1
# [20] = Toxicity in C57Bl/6 mouse assessed as average body weight at 100 mg/kg, ip measured after 30 days (reference value: 27 +/ 3.2 g); format: organism-based; conditions: in vivo, 720 h, time 30 day
# MOLT-4 [21] = assay: Cytotoxicity against human MOLT-4 cells assessed as cell viability at 100 uM measured after 48 hrs by WST-1 assay relative to control; format: functional; conditions: read-out: Activity; outline: as §1
# A549 [22] = assay: Cytotoxicity against human A549 cells assessed as cell viability at 10 uM measured after 48 hrs by WST-1 assay relative to control; format: functional; conditions: read-out: Activity; outline: as §1
# MCF7 [23] = assay: Cytotoxicity against human MCF7 cells assessed as cell viability at 100 uM measured after 48 hrs by WST-1 assay relative to control; format: functional; conditions: read-out: Activity; outline: as §1
# A2780 [24] = assay: Cytotoxicity against human A2780 cells assessed as cell viability at 100 uM measured after 48 hrs by WST-1 assay relative to control; format: functional; conditions: read-out: Activity; outline: as §1
# [25] = Cytotoxicity against human MRC5 cells assessed as cell viability at 10 uM measured after 48 hrs by WST-1 assay relative to control; format: cell-based; conditions: read-out: Activity; outline: as §1
# A549 [26] = assay: Cytotoxicity against human A549 cells assessed as reduction in cell viability incubated for 24 hrs by MTT assay; format: functional, cell-based; conditions: A549, 24 h
# Outline: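 A-549 cells in DMEM with 10% FBS and 1% penicillin-streptomycin were attached overnight. Compounds were prepared in PBS and serially diluted in DMEM, then incubated 24 h. Viability was read by colorimetric MTT reduction against an untreated control on each plate (100%). IC50 came from four-parameter nonlinear regression of the log concentration-response curve, mean ± SEM. MTC is the highest concentration not differing from control (t-test).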
# Mus musculus [27] = assay: Radioprotective activity in C57Bl/6 mouse assessed as average body weight at 100 mg/kg, ip administered 5 min prior to gamma-irradation at 8.5 Gy and measured after 30 days; format: functional
# Mus musculus [28] = assay: Radioprotective activity in C57Bl/6 mouse assessed as average body weight at 100 mg/kg, ip administered 5 min prior to gamma-irradation at 8.5 Gy and measured immediately (reference value: 25.4 +/- 2.6 g); format: functional
# MOLT-4 [29] = assay: Radioprotective activity against gamma irradiation-induced apoptosis in human MOLT-4 cells assessed as viable cells at 100 uM pretreated with compound for 1 hr followed by gamma irradiation and measured after 24 hrs by annexinV/propidium iodide staining based flow cytometry (reference value: 40 %); format: functional; conditions: MOLT-4, light or radiation study, time 25 hrs, read-out: Activity
# HT-29 [30] = assay: Cytotoxicity against human HT-29 cells assessed as cell viability at 10 uM measured after 48 hrs by WST-1 assay relative to control; format: functional; conditions: read-out: Activity; outline: as §1
# PANC-1 [31] = assay: Cytotoxicity against human PANC-1 cells assessed as cell viability at 10 uM measured after 48 hrs by WST-1 assay relative to control; format: functional; conditions: read-out: Activity; outline: as §1
# MOLT-4 [32] = assay: Cytotoxicity against human MOLT-4 cells assessed as cell viability at 10 uM measured after 48 hrs by WST-1 assay relative to control; format: functional; conditions: read-out: Activity; outline: as §1
# PANC-1 [33] = assay: Cytotoxicity against human PANC-1 cells assessed as cell viability at 100 uM measured after 48 hrs by WST-1 assay relative to control; format: functional; conditions: read-out: Activity; outline: as §1
# Mus musculus [34] = assay: Radioprotective activity in C57Bl/6 mouse assessed as increase in absolute B-lymphocytes at 100 mg/kg, ip pretreated with compound for 5 min followed by gamma irradiation at 8.5 Gy and measured after 12 to 30 days by flow cytometry; format: functional, organism-based
# Outline: (§3)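 C57Bl/6 mice receive 100 mg/kg i.p. 5 min before a single 8.5 Gy ⁶⁰Co γ dose. At 7, 12 and 30 days post-irradiation, 100 µl peripheral blood is stained with anti-CD3ε, CD19 and NK1.1 antibodies for 30 min at 4 °C in the dark. Samples are washed twice and analysed by flow cytometry for T, B and NK cells. Mean ± SEM.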
# HT-29 [35] = assay: Cytotoxicity against human HT-29 cells assessed as cell viability at 100 uM measured after 48 hrs by WST-1 assay relative to control; format: functional; conditions: read-out: Activity; outline: as §1
# SAOS-2 [36] = assay: Cytotoxicity against human SAOS-2 cells assessed as cell viability at 10 uM measured after 48 hrs by WST-1 assay relative to control; format: functional; conditions: read-out: Activity; outline: as §1
# HeLa [37] = assay: Cytotoxicity against human HeLa cells assessed as cell viability at 10 uM measured after 48 hrs by WST-1 assay relative to control; format: functional; conditions: read-out: Activity; outline: as §1
# Jurkat [38] = assay: Cytotoxicity against human Jurkat cells assessed as cell viability at 100 uM measured after 48 hrs by WST-1 assay relative to control; format: functional; conditions: read-out: Activity; outline: as §1
# Mus musculus [39] = assay: Radioprotective activity in C57Bl/6 mouse assessed as body weight gain at 100 mg/kg, ip administered 5 min prior to gamma-irradation at 8.5 Gy measured after 30 days relative to control; format: functional
# Mus musculus [40] = assay: Radioprotective activity in C57Bl/6 mouse assessed as increase in absolute NK population at 100 mg/kg, ip pretreated with compound for 5 min followed by gamma irradiation at 8.5 Gy and measured after 12 to 30 days by flow cytometry; format: functional, organism-based; outline: as §3
# Mus musculus [41] = assay: Radioprotective activity in C57Bl/6 mouse assessed as median survival time at 100 mg/kg, ip administered 5 min prior to gamma-irradation at 8.5 Gy and measured after 30 days (reference value: 12 days); format: functional
# [42] = Toxicity in C57Bl/6 mouse assessed as change in body weight at 100 mg/kg, ip measured after 30 days (reference value: 103 +/- 12 %); format: organism-based; conditions: in vivo, 720 h, time 30 day
# A2780 [43] = assay: Cytotoxicity against human A2780 cells assessed as cell viability at 10 uM measured after 48 hrs by WST-1 assay relative to control; format: functional; conditions: read-out: Activity; outline: as §1
# [44] = Toxicity in C57Bl/6 mouse assessed as average body weight at 100 mg/kg, ip and measured immediately (reference value: 26.3 +/- 2.4 g); format: organism-based; conditions: in vivo
# Mus musculus [45] = assay: Radioprotective activity in C57Bl/6 mouse assessed as increase in absolute T-lymphocytes at 100 mg/kg, ip pretreated with compound for 5 min followed by gamma irradiation at 8.5 Gy and measured after 12 to 30 days by flow cytometry; format: functional, organism-based; outline: as §3
structure (smiles),measurement,setting,value
COc1cccc2c1C(=O)c1c(O)c3c(c(O)c1C2=O)C[C@@](O)(C(=O)CO)C[C@@H]3O[C@H]1C[C@H](N)[C@H](O)[C@H](C)O1 [DOXORUBICIN],viability at 1 µM,SAOS-2 [1],22%
same,viability at 1 µM,MOLT-4 [2],1%
same,viability at 1 µM,A549 [3],42%
same,viability at 1 µM,HeLa [4],76%
same,"viability at 48 h, 1 µM",[5],22%
same,viability at 1 µM,Jurkat [6],2%
same,viability at 1 µM,MCF7 [7],32%
same,viability at 1 µM,HT-29 [8],55%
same,viability at 1 µM,A2780 [9],8%
same,viability at 1 µM,PANC-1 [10],78%
COc1cc([N+](=O)[O-])ccc1OCC(O)CN1CCN(CCO)CC1 (stereo not given),MTD,A549 [11],0.78 mM
same,viability at 100 µM,HeLa [12],108%
same,viability at 10 µM,MCF7 [13],103%
same,viability at 10 µM,Jurkat [14],101%
same,Activity,[15],Non-Toxic
same,viability at 100 µM,A549 [16],105%
same,Activity,[17],Non-Toxic
same,"viability at 48 h, 100 µM",[18],97%
same,viability at 100 µM,SAOS-2 [19],94%
same,Activity,[20],28.5 g
same,viability at 100 µM,MOLT-4 [21],99%
same,viability at 10 µM,A549 [22],93%
same,viability at 100 µM,MCF7 [23],98%
same,viability at 100 µM,A2780 [24],95%
same,"viability at 48 h, 10 µM",[25],97%
same,IC50,A549 [26],4.45 mM
same,Activity,Mus musculus [27],26.5 g
same,Activity,Mus musculus [28],26.1 g
same,viability at 100 µM,MOLT-4 [29],59%
same,viability at 10 µM,HT-29 [30],99%
same,viability at 10 µM,PANC-1 [31],92%
same,viability at 10 µM,MOLT-4 [32],92%
same,viability at 100 µM,PANC-1 [33],105%
same,Activity,Mus musculus [34],Active
same,viability at 100 µM,HT-29 [35],111%
same,viability at 10 µM,SAOS-2 [36],103%
same,viability at 10 µM,HeLa [37],101%
same,viability at 100 µM,Jurkat [38],92%
same,Activity,Mus musculus [39],101%
same,Activity,Mus musculus [40],Active
same,MST,Mus musculus [41],11 days
same,Activity,[42],103%
same,viability at 10 µM,A2780 [43],99%
same,Activity,[44],27.8 g
same,Activity,Mus musculus [45],Active
